# Calls of active or inactive are those of the source. No cut-off for these calls is given here.
# Experiments:
# [1] = Drug level in mouse brain at 50 mg/kg, po administered as single dose via gavage measured at 24 hrs post dose by liquid chromatography/tandem mass spectrometric analysis; type: ADME, organism-based; details: read-out: Drug uptake
# In short: (§1)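 Single 50 mg/kg oral dose in DMSO (5%), Tween 80 (7%), EtOH (3%) in 0.9% saline; groups of three mice killed at 1, 4, 8 and 24 h. Plasma separated by brief centrifugation; brain homogenised in acetonitrile; both assayed by LC-MS/MS, brain values corrected for 3% v/w blood content. Mean ± SEM of 3 mice; plasma LLQ 0.010 μM.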
# [2] = Drug level in Swiss-Webster mouse plasma infected with Trypanosoma brucei brucei TREU667 at 50 mg/kg, po bid administered via gavage for 10 days starting from 21 days post infection measured at 1 hr post last dose; type: ADME, organism-based
# [3] = Cmax in mouse brain at 50 mg/kg, po administered as single dose via gavage by liquid chromatography/tandem mass spectrometric analysis; type: ADME, organism-based; parameters: dose 50 mg/kg, route oral
# In short: (§2)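 Time course after a single 50 mg/kg oral dose in 5% DMSO/7% Tween 80/3% EtOH in 0.9% saline. Mice are sacrificed in groups of three at 1, 4, 8 and 24 h. Plasma is separated by centrifugation and brain homogenized in acetonitrile, both measured by LC-MS/MS. Brain values are corrected for 3% v/w blood. Lower limit of quantitation 0.010 μM. Values are means ± SEM.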
# [4] = Stability in mouse liver microsomes assessed as compound remaining at 1.5 uM in presence of NADPH measured after 60 mins by liquid chromatography/tandem mass spectrometric analysis; type: ADME, microsome; details: read-out: Stability
# In short: (§3)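 Pooled liver microsomes (0.5 mg/mL) are preincubated 5 min at 37 °C in 0.16 M KH2PO4 with 1 mM NADPH, then test compound is added at 1.5 μM. Aliquots are quenched with 4 volumes of acetonitrile at 0, 5, 10, 15, 30 and 60 min and analyzed by LC-MS/MS. Percent remaining at 5 or 60 min is given when t1/2 is outside the 5–60 min range. Controls: testosterone, dextromethorphan.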
# [5] = AUC (0 to infinity) in mouse at 50 mg/kg, po administered as single dose via gavage as 0.5% methylcellulose cP400/0.5% Tween 80 formulation by liquid chromatography/tandem mass spectrometric analysis; type: ADME, organism-based; parameters: dose 50 mg/kg, route oral, time infinity; details: in vivo
# In short: (§4)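 Single oral gavage dose of 50 mg/kg to groups of three mice, vehicle as in the line. Tail blood of 40 μL is taken into heparinized capillaries at time points out to as much as 32 h. It is spotted on dried-blood cards and quantified by LC-MS/MS. Values are means ± SEM of three mice.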
# [6] = Drug level in mouse plasma at 50 mg/kg, po administered as single dose via gavage measured at 8 hrs post dose by liquid chromatography/tandem mass spectrometric analysis; type: ADME, organism-based; in short: as §1
# [7] = Cytotoxicity against human CRL8155 cells assessed as growth inhibition after 48 hrs by Alamar blue assay; type: cell-based; details: Homo sapiens, CRL8155, 48 h
# In short: (§5)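 CRL-8155 lymphoblasts or HepG2 hepatocellular carcinoma cells are exposed 48 h to serial compound dilutions in quadruplicate. Growth is read with Alamar Blue, and 50% and 90% inhibitory concentrations come from nonlinear regression. Quinacrine is the control.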
# [8] = AUC (0 to infinity) in mouse at 50 mg/kg, po administered as single dose via gavage as 7% Tween 80/3% EtOH/5% DMSO formulation by liquid chromatography/tandem mass spectrometric analysis; type: ADME, organism-based; parameters: dose 50 mg/kg, route oral, time infinity; details: in vivo; in short: as §4
# [9] = AUC (0 to infinity) in mouse at 50 mg/kg, po administered as single dose via gavage as 60% phosal 53 MCT/30% PEG400/10% EtOH formulation by liquid chromatography/tandem mass spectrometric analysis; type: ADME, organism-based; parameters: dose 50 mg/kg, time infinity, route oral; details: in vivo; in short: as §4
# [10] = AUC (0 to infinity) in mouse brain at 50 mg/kg, po administered as single dose via gavage by liquid chromatography/tandem mass spectrometric analysis; type: ADME, organism-based; parameters: dose 50 mg/kg, time infinity, route oral; in short: as §2
# [11] = system: HepG2; test: Cytotoxicity against human HepG2 cells assessed as growth inhibition after 48 hrs by Alamar blue assay; type: cell-based; details: Homo sapiens, HepG2, 48 h; in short: as §5
# [12] = system: Trypanosoma brucei rhodesiense; test: Antiparasitic activity against Trypanosoma brucei rhodesiense STIB900 infected in Swiss-Webster mouse assessed as reduction in parasitemia at 50 mg/kg, po bid administered via gavage from day 2 to 5 post infection measured on day 60 by microscopic method; type: functional, organism-based
# In short: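 Female Swiss-Webster (ND4 outbred) mice, 6–8 weeks old, five per group, are infected on day 0 with 1 × 10^4 parasites. Dosing is 50 mg/kg by oral gavage every 12 h on days 2–5 (eight doses) in 200 μL of 5% DMSO/7% Tween 80/3% EtOH in 0.9% saline. Tail blood is examined microscopically for 60 days, and mice become parasitemic are euthanized. Three mice are sampled before dose 7 and at 1 and 6 h after for plasma levels.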
# [13] = Stability in human liver microsomes assessed as compound remaining at 1.5 uM in presence of NADPH measured after 60 mins by liquid chromatography/tandem mass spectrometric analysis; type: ADME, microsome; details: read-out: Stability; in short: as §3
# [14] = Drug level in Swiss-Webster mouse plasma infected with Trypanosoma brucei rhodesiense STIB900 at 50 mg/kg, po bid administered via gavage for 4 days starting from 2 days post infection measured at 6 hrs post last dose; type: ADME, organism-based
# In short: (§6)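 Female Swiss-Webster mice (ND4 outbred, 6−8 weeks), groups of five, infected day 0 with 1 × 10^4 T. b. rhodesiense STIB900; 50 mg/kg oral gavage every 12 h days 2−5 (eight doses) in 200 μL DMSO 5%, Tween 80 7%, EtOH 3% in 0.9% saline. Tail blood from 3 mice before dose 7, then 1 and 6 h post-dose, spotted on cards, LC-MS/MS.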
# [15] = system: Trypanosoma brucei brucei; test: Antitrypanosomal activity against Trypanosoma brucei brucei BF427 assessed as growth inhibition measured after 48 hrs by Alamar blue assay; type: functional; details: BF427, 48 h
# In short: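 Bloodstream-form parasites in HMI-9 medium are exposed to serial compound dilutions in triplicate. Viability is read with Alamar Blue at 48 h. EC50 and EC90 come from nonlinear regression. Pentamidine isethionate is the control.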
# [16] = Selectivity index, ratio of EC50 for human CRL8155 cells to EC50 for Trypanosoma brucei brucei BF427; type: toxicity; details: read-out: Ratio EC50
# [17] = Drug level in mouse plasma at 5 mg/kg, ip administered as single dose measured at 1 hr post dose by liquid chromatography/tandem mass spectrometric analysis; type: ADME, organism-based
# In short: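 Single ip dose of 5 mg/kg in 5% DMSO/7% Tween 80/3% EtOH in 0.9% saline, three mice per compound (six for one compound). At 1 h, plasma is separated by centrifugation and brain homogenized in acetonitrile. Both are quantified by LC-MS/MS, with brain corrected for 3% v/w blood. Brain/plasma ratio is reported as mean ± SEM.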
# [18] = Drug level in Swiss-Webster mouse plasma infected with Trypanosoma brucei rhodesiense STIB900 at 50 mg/kg, po bid administered via gavage for 4 days starting from 2 days post infection measured at 1 hr post last dose; type: ADME, organism-based; in short: as §6
# [19] = Drug level in mouse plasma at 50 mg/kg, po administered as single dose via gavage measured at 1 hr post dose by liquid chromatography/tandem mass spectrometric analysis; type: ADME, organism-based; in short: as §1
smiles,measurement,setting,value
O=C(Nc1ccc2sc(-c3ccc(F)c(F)c3)nc2c1)N1CC[C@H](F)C1,concentration at 24 h,[1],280 nM
same,concentration at 1 h,[2],23.1 µM
same,Cmax,[3],54.8 µM
same,"remaining at 1 h, 1.5 µM",[4],73%
same,AUC(0-inf),[5],106 µM·h
same,concentration at 8 h,[6],8.97 µM
same,EC50,[7],> 50 µM
same,AUC(0-inf),[8],220 to 221 µM·h
same,AUC(0-inf),[9],245 µM·h
same,AUC(0-inf),[10],719 µM·h
same,EC50,[11],> 50 µM
same,Activity,[12],Active
same,"remaining at 1 h, 1.5 µM",[13],53%
same,concentration at 6 h,[14],15 µM
same,EC50,[15],34.8 nM
same,EC90,[15],54.8 nM
same,selectivity ratio,[16],> 1440
same,concentration at 1 h,[17],2270 nM
same,concentration at 1 h,[18],18.6 µM
same,concentration at 1 h,[19],27.1 µM
